Source: ChEMBL document CHEMBL3856275, “Discovery of Second Generation Reversible Covalent DPP1 Inhibitors Leading to an Oxazepane Amidoacetonitrile Based Clinical Candidate (AZD7986)” (J Med Chem, 2016)

How the values were obtained:
[1] = Intrinsic clearance in human liver microsomes at 1 uM after 5 to 40 mins by LC-MS/MS method; assay type: ADME; conditions: read-out: CLH
[2] = Propionaldehyde reactivity assessed as half life of the compound at pH 7.4 by LC-UV method; assay type: physicochemical
[3] = Volume of distribution at steady state in Han Wistar rat at 1 mg/kg, iv and 3 mg/kg, po; assay type: ADME, organism-based; conditions: in vivo, read-out: Vdss
Summary of the method: (§1)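 Han Wistar rat PK with 1 mg/kg iv and 3 mg/kg po doses, both in pH3 buffer. Clearance is given in ml/min/kg, Vss in L/kg and t1/2 in h.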

[4] = Oral bioavailability in Han Wistar rat at 3 mg/kg; assay type: ADME, organism-based; conditions: in vivo; summary of the method: as §1
[5] = Half life in Beagle dog at 1 mg/kg, iv and 2 mg/kg, po; assay type: ADME, organism-based, Canis lupus familiaris; conditions: in vivo
[6] = biological target: T1, Dipeptidyl peptidase 1 (Mus musculus, UniProt P97821); experiment: Inhibition of mouse DPP1 using Gly-Arg-AMC as substrate preincubated for 30 mins followed by substrate addition by fluorometric assay
T1 sequence (P97821 whole entry): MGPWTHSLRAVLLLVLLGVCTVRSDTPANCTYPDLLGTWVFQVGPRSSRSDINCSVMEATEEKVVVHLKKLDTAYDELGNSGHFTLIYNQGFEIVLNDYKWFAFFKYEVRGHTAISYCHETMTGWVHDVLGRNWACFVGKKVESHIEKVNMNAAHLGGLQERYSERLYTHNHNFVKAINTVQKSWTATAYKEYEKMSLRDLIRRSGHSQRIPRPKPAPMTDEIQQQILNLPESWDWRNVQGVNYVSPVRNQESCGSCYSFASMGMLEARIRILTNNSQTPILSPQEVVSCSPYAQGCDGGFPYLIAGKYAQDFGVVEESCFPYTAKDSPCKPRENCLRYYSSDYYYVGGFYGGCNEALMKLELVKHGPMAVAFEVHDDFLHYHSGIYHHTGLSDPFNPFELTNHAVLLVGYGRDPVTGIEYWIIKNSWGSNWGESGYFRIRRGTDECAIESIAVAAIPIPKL
Summary of the method: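 Recombinant mouse DPP1 enzyme, tested under the same conditions as the human assay. Fluorometric assay in piperazine-based buffer.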

[7] = biological target: T2, Dipeptidyl peptidase 1 (Rattus norvegicus, UniProt P80067); experiment: Inhibition of rat DPP1 using Gly-Arg-AMC as substrate preincubated for 30 mins followed by substrate addition by fluorometric assay
T2 sequence (P80067 whole entry): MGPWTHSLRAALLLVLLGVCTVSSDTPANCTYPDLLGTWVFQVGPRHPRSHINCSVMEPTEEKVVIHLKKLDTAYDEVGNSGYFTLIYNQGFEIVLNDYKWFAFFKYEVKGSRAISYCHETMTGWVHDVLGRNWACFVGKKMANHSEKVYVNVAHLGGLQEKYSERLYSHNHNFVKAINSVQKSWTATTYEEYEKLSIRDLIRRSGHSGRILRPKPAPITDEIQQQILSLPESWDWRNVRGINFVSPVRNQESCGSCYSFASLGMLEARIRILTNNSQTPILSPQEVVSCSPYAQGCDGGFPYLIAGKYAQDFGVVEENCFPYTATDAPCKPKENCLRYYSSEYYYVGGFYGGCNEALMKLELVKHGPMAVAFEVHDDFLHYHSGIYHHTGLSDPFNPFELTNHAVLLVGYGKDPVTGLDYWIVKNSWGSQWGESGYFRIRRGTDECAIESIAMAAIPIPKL

[8] = biological target: Cathepsin B (Homo sapiens, UniProt P07858); experiment: Inhibition of human recombinant cathepsin B
[9] = biological target: T3, Cathepsin K (Homo sapiens, UniProt P43235); experiment: Inhibition of human recombinant cathepsin K
T3 sequence (P43235 whole entry): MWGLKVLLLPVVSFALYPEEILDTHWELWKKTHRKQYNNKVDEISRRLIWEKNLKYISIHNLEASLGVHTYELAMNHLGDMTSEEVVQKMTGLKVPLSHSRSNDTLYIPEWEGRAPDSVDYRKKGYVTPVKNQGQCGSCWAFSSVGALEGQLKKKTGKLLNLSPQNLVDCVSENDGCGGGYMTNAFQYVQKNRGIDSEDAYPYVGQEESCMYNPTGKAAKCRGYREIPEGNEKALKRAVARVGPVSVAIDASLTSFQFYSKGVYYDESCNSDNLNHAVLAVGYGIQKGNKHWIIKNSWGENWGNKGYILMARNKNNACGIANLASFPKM

[10] = biological target: Cathepsin D (Homo sapiens, UniProt P07339); experiment: Inhibition of human recombinant cathepsin D
[11] = biological target: Cathepsin Z (Homo sapiens, UniProt Q9UBR2); experiment: Inhibition of human recombinant cathepsin Z
[12] = biological target: T4, Cathepsin G (Homo sapiens, UniProt P08311); experiment: Inhibition of human recombinant cathepsin G
T4 sequence (P08311 whole entry): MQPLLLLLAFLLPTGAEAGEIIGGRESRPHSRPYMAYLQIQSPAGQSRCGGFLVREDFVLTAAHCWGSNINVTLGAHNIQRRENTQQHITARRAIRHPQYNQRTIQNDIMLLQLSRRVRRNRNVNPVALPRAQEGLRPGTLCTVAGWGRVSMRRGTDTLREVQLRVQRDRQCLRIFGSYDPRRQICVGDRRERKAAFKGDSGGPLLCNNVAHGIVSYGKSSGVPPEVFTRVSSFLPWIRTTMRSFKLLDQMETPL

[13] = biological target: Voltage-gated inwardly rectifying potassium channel KCNH2 (Homo sapiens, UniProt Q12809)
[14] = physchem; conditions: octanol/water, pH 7.4

Cathepsin D, sequence (P07339 65-162 limits assumed): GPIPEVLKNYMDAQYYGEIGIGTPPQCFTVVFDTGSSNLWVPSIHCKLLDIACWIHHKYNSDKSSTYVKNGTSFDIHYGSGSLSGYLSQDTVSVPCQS
Cathepsin D, sequence (P07339 169-412 limits assumed): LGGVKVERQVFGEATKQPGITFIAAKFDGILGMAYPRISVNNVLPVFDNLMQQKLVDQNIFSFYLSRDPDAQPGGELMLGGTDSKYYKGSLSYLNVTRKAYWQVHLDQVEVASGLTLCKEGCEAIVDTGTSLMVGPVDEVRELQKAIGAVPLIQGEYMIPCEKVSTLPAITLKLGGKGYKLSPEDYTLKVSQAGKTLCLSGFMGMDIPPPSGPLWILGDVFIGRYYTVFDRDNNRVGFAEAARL
Voltage-gated inwardly rectifying potassium channel KCNH2, sequence (Q12809 whole entry): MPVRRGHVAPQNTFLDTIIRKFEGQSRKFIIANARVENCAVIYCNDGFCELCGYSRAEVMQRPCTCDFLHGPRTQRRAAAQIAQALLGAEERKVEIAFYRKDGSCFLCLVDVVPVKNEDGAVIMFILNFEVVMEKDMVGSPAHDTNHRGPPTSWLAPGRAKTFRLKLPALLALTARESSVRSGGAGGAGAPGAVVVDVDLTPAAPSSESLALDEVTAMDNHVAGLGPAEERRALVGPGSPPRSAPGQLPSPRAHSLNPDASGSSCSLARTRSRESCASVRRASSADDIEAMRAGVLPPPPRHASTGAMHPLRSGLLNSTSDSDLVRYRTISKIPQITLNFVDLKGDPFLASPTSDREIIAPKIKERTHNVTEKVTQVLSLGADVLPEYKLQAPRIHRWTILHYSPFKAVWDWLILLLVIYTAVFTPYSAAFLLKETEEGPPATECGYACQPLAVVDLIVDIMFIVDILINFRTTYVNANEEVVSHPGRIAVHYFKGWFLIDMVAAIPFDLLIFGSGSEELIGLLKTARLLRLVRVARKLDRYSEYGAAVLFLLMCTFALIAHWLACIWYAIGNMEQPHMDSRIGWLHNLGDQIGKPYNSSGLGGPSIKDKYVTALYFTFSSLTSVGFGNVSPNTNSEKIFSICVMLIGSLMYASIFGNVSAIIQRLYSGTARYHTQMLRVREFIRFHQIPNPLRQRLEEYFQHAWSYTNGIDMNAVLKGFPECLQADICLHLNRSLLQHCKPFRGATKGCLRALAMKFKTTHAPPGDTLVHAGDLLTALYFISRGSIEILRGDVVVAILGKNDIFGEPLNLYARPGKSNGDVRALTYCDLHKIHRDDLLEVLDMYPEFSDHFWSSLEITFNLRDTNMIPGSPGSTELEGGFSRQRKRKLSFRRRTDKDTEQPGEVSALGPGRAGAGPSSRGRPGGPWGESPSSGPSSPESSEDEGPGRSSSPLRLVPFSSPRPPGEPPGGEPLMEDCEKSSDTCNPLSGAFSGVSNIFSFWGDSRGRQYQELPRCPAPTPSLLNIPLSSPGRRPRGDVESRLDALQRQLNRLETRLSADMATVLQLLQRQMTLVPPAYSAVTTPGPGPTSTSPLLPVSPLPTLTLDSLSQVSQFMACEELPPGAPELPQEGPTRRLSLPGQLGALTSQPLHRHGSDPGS
Cathepsin Z, sequence (Q9UBR2 whole entry): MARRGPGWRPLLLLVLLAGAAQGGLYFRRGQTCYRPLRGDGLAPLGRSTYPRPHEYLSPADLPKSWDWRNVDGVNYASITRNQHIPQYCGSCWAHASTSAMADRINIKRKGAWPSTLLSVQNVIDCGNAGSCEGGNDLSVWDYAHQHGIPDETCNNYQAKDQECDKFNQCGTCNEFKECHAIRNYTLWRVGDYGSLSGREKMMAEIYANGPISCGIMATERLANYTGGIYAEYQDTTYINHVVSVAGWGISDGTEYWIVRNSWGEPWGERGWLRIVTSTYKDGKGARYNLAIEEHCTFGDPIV

What does the source list for `Cn1c(=O)oc2ccc(-c3ccc(C[C@@H](C#N)NC(=O)[C@@H]4CNCCCO4)cc3)cc21` [BRENSOCATIB]?
microsomal CLint at 1 µM [1]: < 14 µL/min/mg; half-life [2]: > 50 h; Vd [3]: 2.5 L/kg; bioavailability [4]: 75%; half-life [5]: 18 h; IC50 [6]: 0.0251 µM; IC50 [7]: 0.02 µM; IC50 [8]: > 20 µM; IC50 [9]: > 20 µM; IC50 [10]: > 20 µM; IC50 [11]: > 20 µM; IC50 [12]: > 20 µM; IC50 [13]: > 33 µM; logD at 10 µM [14]: 0.8
